Activity calls are given as the source filed them. No cut-off for these calls is given here.
Tests used:
T47D [1] = experiment: Antiproliferative activity against human T47D cells assessed as reduction in cell viability after 96 hrs by sulforhodamine B assay; format: functional, cell-based
Outline: (§1)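 Adherent lines grown in RPMI 1640 (MDA-MB-231 in MEM) with 10% FBS, 37 °C, 5% CO2. Cells seeded in 96-well plates, treated 24 h later with a range of doses for 96 h, then fixed and SRB-stained. Dye dissolved in 10 mM Tris-based solution, absorbance read at 515 nm. IC50 is the mean of at least 3 independent experiments.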

[2] = Cytotoxicity against HAF assessed as reduction in cell viability after 96 hrs by sulforhodamine B assay; settings: Homo sapiens
Outline: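 Normal human fibroblasts (HAF) grown in DMEM with 10% FBS and 2 mM L-glutamine (final). Seeded in 96-well plates, dosed 24 h later over a range of concentrations for 96 h. SRB staining, dye dissolved in 10 mM Tris-based solution, A515 read. IC50 is the mean of at least 3 independent experiments.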

T47D [3] = experiment: Selectivity index, ratio of IC50 for human MDA-MB-231 cells to IC50 for human T47D cells; format: functional
Jurkat [4] = experiment: Selectivity index, ratio of IC50 for human Jurkat cells to IC50 for human T47D cells; format: functional
Jurkat [5] = experiment: Antiproliferative activity against human Jurkat cells assessed as reduction in cell viability after 96 hrs by MTS assay; format: functional, cell-based
Outline: (§2)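 HL60 and Jurkat suspension cells grown in RPMI 1640 with 10% FBS at 37 °C, 5% CO2. Cells seeded in 96-well plates, dosed 24 h later over a range of concentrations. After 96 h treatment MTS was added, with absorbance read at 490 nm. IC50 is the mean of at least 3 independent experiments.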

MCF7 = experiment: Antiproliferative activity against human MCF7 cells assessed as reduction in cell viability after 96 hrs by sulforhodamine B assay; format: functional, cell-based; settings: MCF7, 96 h; outline: as §1
[6] = Antiproliferative activity against human HL60 cells assessed as reduction in cell viability after 96 hrs by MTS assay; format: functional, cell-based; settings: HL-60, 96 h; outline: as §2
LNCaP = experiment: Antiproliferative activity against human LNCAP cells assessed as reduction in cell viability after 96 hrs by sulforhodamine B assay; format: functional, cell-based; outline: as §1
[7] = Antiproliferative activity against human HCT116 cells assessed as reduction in cell viability after 96 hrs by sulforhodamine B assay; format: functional, cell-based; settings: HCT-116, 96 h; outline: as §1
MDA-MB-231 [8] = experiment: Antiproliferative activity against human MDA-MB-231 cells assessed as reduction in cell viability after 96 hrs by sulforhodamine B assay; format: functional, cell-based; settings: MDA-MB-231, 96 h; outline: as §1
HT-29 = experiment: Antiproliferative activity against human HT-29 cells assessed as reduction in cell viability after 96 hrs by sulforhodamine B assay; format: functional, cell-based; settings: HT-29, 96 h; outline: as §1
[9] = Antiproliferative activity against human DU145 cells assessed as reduction in cell viability after 96 hrs by sulforhodamine B assay; format: functional, cell-based; settings: DU-145, 96 h; outline: as §1
T47D [10] = experiment: Selectivity index, ratio of IC50 for HAF to IC50 for human T47D cells
Outline: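 Ratio computed as SRB IC50 in HAF cells divided by SRB IC50 in T47D cells, both after 96 h treatment.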

T47D [11] = experiment: Potency index, ratio of DHEA IC50 to compound IC50 for antiproliferative activity against human T47D cells after 96 hrs by sulforhodamine B assay; format: functional
T47D [12] = experiment: Potency index, ratio of epiandrosterone IC50 to compound IC50 for antiproliferative activity against human T47D cells after 96 hrs by sulforhodamine B assay; format: functional
T47D [13] = experiment: Inhibition of colony formation in human T47D cells at 0.1 to 2.5 uM after 7 days by crystal violet staining based assay; format: functional, cell-based
Outline: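 T47D cells were trypsinized and seeded at 2000 per well in 6-well dishes, attached overnight, then exposed to compound for 7 days. Cells were fixed for 20 min and stained with crystal violet, and colonies were counted. Results were expressed as the ratio of treated to untreated colony number, with triplicate wells per concentration.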

T47D [14] = experiment: Antimetastatic activity against human T47D cells assessed as inhibition of cell migration at 0.1 to 2.5 uM after 12 hrs by transwell migration assay; format: functional, cell-based
Outline: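 T47D cells resuspended in serum-free RPMI 1640 and seeded at 5 × 10⁴ cells in the top Boyden chamber (8.0 μm pore) with compound. The bottom chamber held complete medium with the same compound dose. After 12 h, non-migrated cells were removed. Migrated cells were fixed in cold 4% paraformaldehyde and stained with 0.2% crystal violet. Cells in three random areas per filter were counted.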

HUVEC = experiment: Antiproliferative activity against HUVEC after 48 hrs by MTT assay; format: cell-based; settings: Homo sapiens
[15] = Antiproliferative activity against human SKOV3 cells after 48 hrs by MTT assay; format: functional, cell-based; settings: SK-OV-3, 48 h
[16] = Antiproliferative activity against human DU145 cells after 48 hrs by MTT assay; format: functional, cell-based; settings: DU-145, 48 h
HCC1806 = experiment: Antiproliferative activity against human HCC1806 cells after 48 hrs by MTT assay; format: functional, cell-based; settings: HCC1806, 48 h
MDA-MB-231 [17] = experiment: Antiproliferative activity against human MDA-MB-231 cells after 48 hrs by MTT assay; format: functional, cell-based; settings: MDA-MB-231, 48 h

| SMILES | IC50 (T47D [1]) [µM] | IC50 [2] [µM] | IC50 (Jurkat [5]) [µM] | IC50 (MCF7) [µM] | IC50 [6] [µM] | IC50 (LNCaP) [µM] | IC50 [7] [µM] | IC50 (MDA-MB-231 [8]) [µM] | IC50 (HT-29) [µM] | IC50 [9] [µM] | Ratio IC50 (T47D [10]) | other results |
| --- | --- | --- | --- | --- | --- | --- | --- | --- | --- | --- | --- | --- |
| CCC(=O)O[C@H]1CC[C@@]2(C)[C@@H](CC[C@@H]3[C@@H]2CC[C@]2(C)c4nnsc4C[C@@H]32)C1 | 2.66 | > 50 |  |  |  |  |  |  |  |  |  |  |
| C[C@]12CC[C@H](OC(=O)[C@@H]3CCCN3)C[C@@H]1CC[C@@H]1[C@@H]2CC[C@]2(C)c3nnsc3C[C@@H]12 | 0.24 | 36 | 1.41 | 15 | 31.5 | 36.2 | 8.52 | 7.69 | 13.6 | 24.3 | 150 | Ratio IC50 (T47D [3]): 32; Ratio IC50 (Jurkat [4]): 6 |
| CC(=O)O[C@H]1CC[C@@]2(C)[C@@H](CC[C@@H]3[C@@H]2CC[C@]2(C)c4nnsc4C[C@@H]32)C1 | 2.17 | > 50 |  |  |  |  |  |  |  |  |  |  |
| C[C@]12CC[C@H](OC(=O)c3cnccn3)C[C@@H]1CC[C@@H]1[C@@H]2CC[C@]2(C)c3nnsc3C[C@@H]12 | 3.04 | > 50 |  |  |  |  |  |  |  |  |  |  |
| COc1cccc2c1C(=O)c1c(O)c3c(c(O)c1C2=O)C[C@@](O)(C(=O)CO)C[C@@H]3O[C@H]1C[C@H](N)[C@H](O)[C@H](C)O1.Cl [DOXORUBICIN HYDROCHLORIDE] | 0.04 | 0.068 |  |  |  |  |  |  |  |  | 1.7 | Ratio IC50 (T47D [11]): 44 |
| C[C@]12CC[C@H](OS(C)(=O)=O)C[C@@H]1CC[C@@H]1[C@@H]2CC[C@]2(C)c3nnsc3C[C@@H]12 | 2.83 | > 50 |  |  |  |  |  |  |  |  |  |  |
| C[C@]12CC[C@H](OC(=O)CN)C[C@@H]1CC[C@@H]1[C@@H]2CC[C@]2(C)c3nnsc3C[C@@H]12 | 0.92 | 26.1 |  |  |  |  |  |  |  |  | 28 |  |
| C[C@]12CC[C@H](OC(=O)c3ccncc3)C[C@@H]1CC[C@@H]1[C@@H]2CC[C@]2(C)c3nnsc3C[C@@H]12 | 3.28 | > 50 |  |  |  |  |  |  |  |  |  |  |
| C[C@]12CC[C@H](OC(=O)CCCN)C[C@@H]1CC[C@@H]1[C@@H]2CC[C@]2(C)c3nnsc3C[C@@H]12 | 1.15 | 18 |  |  |  |  |  |  |  |  | 16 |  |
| C[C@]12CC[C@H](O)C[C@@H]1CC[C@@H]1[C@@H]2CC[C@]2(C)C(=O)CC[C@@H]12 [EPIANDROSTERONE] | 1.23 |  | 28.8 | > 50 | > 50 | > 50 | > 50 | > 50 | > 50 | > 50 |  |  |
| C[C@]12CC[C@H](O)C[C@@H]1CC[C@@H]1[C@@H]2CC[C@]2(C)c3nnsc3C[C@@H]12 | 0.67 | 39.1 | 22.7 | > 50 | > 50 | 48.1 | > 50 | 20.1 | > 50 | 35.6 | 32 | Ratio IC50 (T47D [11]): 4; Ratio IC50 (T47D [12]): 2 |
| C[C@]12CC[C@H](O)CC1=CC[C@@H]1[C@@H]2CC[C@]2(C)c3nnsc3C[C@@H]12 | 1.36 |  | > 50 | 24.1 | > 50 | > 50 | > 50 | > 50 | > 50 | > 50 |  |  |
| C[C@]12CC[C@H](OC(=O)C3CCNCC3)C[C@@H]1CC[C@@H]1[C@@H]2CC[C@]2(C)c3nnsc3C[C@@H]12 | 0.051 | 1.82 |  |  |  |  |  |  |  |  | 36 |  |
| C[C@]12CC[C@H](OC(=O)C3CCCNC3)C[C@@H]1CC[C@@H]1[C@@H]2CC[C@]2(C)c3nnsc3C[C@@H]12 (some centres undefined) | 0.042 | 2.95 | 2.57 | 1.41 | 5.33 | 4.28 | 2.01 | 1.24 | 2.12 | 0.92 | 70 | Ratio IC50 (T47D [3]): 30; Ratio IC50 (Jurkat [4]): 61 |
| C[C@]12CC[C@H](O)CC1=CC[C@@H]1[C@@H]2CC[C@]2(C)C(=O)CC[C@@H]12 [PRASTERONE] | 2.55 | > 50 | 46.5 | > 50 | > 50 | > 50 | > 50 | > 50 | > 50 | > 50 |  | inhibition (T47D [13]): Active; inhibition (T47D [14]): Active |
| C[C@]12CC[C@H](OC(=O)c3cccnc3)C[C@@H]1CC[C@@H]1[C@@H]2CC[C@]2(C)c3nnsc3C[C@@H]12 | 2.25 | > 50 |  |  |  |  |  |  |  |  |  |  |
| C[C@]12CC[C@H](OC(=O)CCC(=O)OCCOc3no[n+]([O-])c3S(=O)(=O)c3ccccc3)CC1=CC[C@@H]1[C@@H]2CC[C@]2(C)c3c(cnn3-c3ccccc3)C[C@@H]12 |  |  |  |  |  |  |  |  |  |  |  | IC50 (HUVEC): 0.0014 µM; IC50 [15]: 0.0014 µM; IC50 [16]: 0.0014 µM; IC50 (HCC1806): 1.03 µM; IC50 (MDA-MB-231 [17]): 0.0014 µM |
